The source of these data is ChEMBL document CHEMBL1135521 (J Med Chem, 2002).

The subject of one data set is MT4. As to the kind of experiment: Concentration required to inhibit syncytia formation by 50% on MT-4 cells. It is filed as functional, cell-based. Conditions: Homo sapiens. In a few lines:
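HIV-infected MT4 cell cultures were scored by observing the virus's fusogenic effect, that is, syncytium formation. EC50 is the concentration that halves syncytium formation, and compounds were tested up to 50 µM.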

Data set [1] is described as follows: Concentration required to cause 50% death of uninfected MT-4 cells. It is filed as ADME, cell-based, MT4. The note with it: human.
Data set [2] addresses Human immunodeficiency virus type 1 protease (Human immunodeficiency virus 1, UniProt Q72874). As to the kind of experiment: Concentration required to inhibit HIV-1 protease cleavage by 50%.
Data set [3] is described as follows: Selectivity index, expressed as the ratio of CC50 and EC50. The note with it: read-out: SI. In a few lines:
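Ratio of CC50 to EC50 in HIV-infected MT4 cell cultures. The antiviral EC50 comes from inhibition of virus-induced syncytium formation (the fusogenic effect), scored by observing the cultures.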

Bounds are passed on as bounds.

As for `CC(C)CN(C[C@H](O)[C@H](NC(=O)O[C@@H]1CCOC1)Sc1ccccc1)S(=O)(=O)c1ccc(N)cc1`, the EC50 with MT4 was above 50 µM. In data set [1], this molecule yielded a half-maximal cytotoxic concentration (CC50) above 50 µM. The molecule further returned an IC50 in data set [2] of 11.6 µM.
Consider `CC(C)CN(C[C@H](O)[C@@H](NC(=O)O[C@@H]1CCOC1)Sc1ccccc1)S(=O)(=O)c1ccc(N)cc1`, for which, in the data set on MT4, the concentration for a half-maximal effect (EC50) was above 50 µM. Moreover, the CC50 in data set [1] was above 50 µM. The molecule further had a half-maximal inhibitory concentration (IC50) in data set [2] of 12.5 µM.
In the data set with MT4, `CC(C)CN(C[C@@H](O)[C@@H](NC(=O)O[C@@H]1CCOC1)Sc1ccccc1)S(=O)(=O)c1ccc(N)cc1` showed a concentration giving a half-maximal response (EC50) above 50 µM. The CC50 in data set [1] is above 50 µM. Moreover, in data set [2], the IC50 was 16.7 µM.
On to `CC(C)CN(C[C@@H](O)[C@H](NC(=O)O[C@@H]1CCOC1)Sc1ccccc1)S(=O)(=O)c1ccc(N)cc1`, for which, in the data set on MT4, the 50% effective concentration (EC50) was above 50 µM. The CC50 in data set [1] was above 50 µM. In data set [2], this molecule gave an IC50 of 1.4 µM.
As for `CC(C)CN(CC(O)C(NC(=O)O[C@H]1CCOC1)Sc1ccccc1)S(=O)(=O)c1ccc(N)cc1` (some centres not stated), in the data set with MT4, a half-maximal effect (EC50) was put at 50 µM. Besides, the CC50 in data set [1] was above 50 µM. Besides, the selectivity ratio in data set [3] is above 1.
As to `CC(C)CN(C[C@@H](O)[C@H](Cc1ccccc1)NC(=O)O[C@H]1CCOC1)S(=O)(=O)c1ccc(N)cc1`, the midpoint of the response in the data set with MT4, the EC50, lay at 0.01 µM. The molecule further returned a cytotoxic concentration (CC50) in data set [1] above 50 µM.

Usually EC50 stands for the concentration at which the effect is half-maximal. Higher therefore signals weaker potency. One may read the CC50 as the concentration giving 50% cytotoxicity. A high value points to lower toxicity to the cells. The IC50 is the concentration that gives 50% inhibition.
